Test results taken from ChEMBL document CHEMBL1926550, “Synthesis and antibacterial activity of naphthyridone derivatives containing mono/difluoro-methyloxime pyrrolidine scaffolds” (2012).
In brackets after ≈: the same amount, converted by molar mass.

These compounds were tested on Enterococcus faecium (assay: Antibacterial activity against Enterococcus faecium 09-6 after 18 hrs by two fold serial dilution method). Settings: 09-6, 18 h.
Assay type: functional
In short: (§1)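 Agar two-fold serial dilution in melted Mueller-Hinton agar, final concentrations 128 down to 0.008 μg/mL. Plates inoculated with 10⁴ cfu and incubated at 35 °C for 18 h. MIC taken as the lowest concentration giving no visible growth on the plate.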

| SMILES | MIC [µg/mL] |
| --- | --- |
| NCC1CN(c2nc3c(cc2F)c(=O)c(C(=O)O)cn3-c2ccc(F)cc2F)C/C1=N\OC(F)F (racemic) | 0.125 (≈ 0.251 µM) |

What follows are compounds tested on Staphylococcus aureus (assay: Antibacterial activity against methicillin-sensitive Staphylococcus aureus 10-2 after 18 hrs by two fold serial dilution method). Settings: 10-2, 18 h.
Assay type: functional
In short: as §1

| SMILES | MIC [µg/mL] |
| --- | --- |
| NCC1CN(c2nc3c(cc2F)c(=O)c(C(=O)O)cn3-c2ccc(F)cc2F)C/C1=N\OC(F)F (racemic) | 1 (≈ 2.01 µM) |

Each compound was assayed on Pseudomonas aeruginosa (assay: Antibacterial activity against Pseudomonas aeruginosa 10-3 after 18 hrs by two fold serial dilution method). Settings: 10-3, 18 h.
Assay type: functional
In short: as §1

| SMILES | MIC [µg/mL] |
| --- | --- |
| NCC1CN(c2nc3c(cc2F)c(=O)c(C(=O)O)cn3-c2ccc(F)cc2F)C/C1=N\OC(F)F (racemic) | 8 (≈ 16.1 µM) |

What follows are compounds tested on Staphylococcus aureus (assay: Antibacterial activity against methicillin-resistant Staphylococcus aureus 10-2 after 18 hrs by two fold serial dilution method). Settings: 10-2, 18 h.
Assay type: functional
In short: (§2)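 Agar two-fold serial dilution in melted Mueller-Hinton agar, 128 to 0.008 μg/mL. Plates inoculated with 10⁴ cfu, incubated 35 °C for 18 h. MIC taken as lowest concentration giving no visible growth on the plate.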

| SMILES | MIC [µg/mL] |
| --- | --- |
| NCC1CN(c2nc3c(cc2F)c(=O)c(C(=O)O)cn3-c2ccc(F)cc2F)C/C1=N\OC(F)F (racemic) | 4 (≈ 8.04 µM) |

What follows are compounds tested on Staphylococcus aureus (assay: Antibacterial activity against methicillin-sensitive Staphylococcus aureus 10-1 after 18 hrs by two fold serial dilution method). Settings: 10-1, 18 h.
Assay type: functional
In short: as §1

| SMILES | MIC [µg/mL] |
| --- | --- |
| NCC1CN(c2nc3c(cc2F)c(=O)c(C(=O)O)cn3-c2ccc(F)cc2F)C/C1=N\OC(F)F (racemic) | 0.03 (≈ 0.0603 µM) |

The compounds below were run on Escherichia coli (assay: Antibacterial activity against Escherichia coli 10-1 after 18 hrs by two fold serial dilution method). Settings: 10-1, 18 h.
Assay type: functional
In short: as §1

| SMILES | MIC [µg/mL] |
| --- | --- |
| NCC1CN(c2nc3c(cc2F)c(=O)c(C(=O)O)cn3-c2ccc(F)cc2F)C/C1=N\OC(F)F (racemic) | > 128 |

The compounds below were run on Staphylococcus aureus (assay: Antibacterial activity against methicillin-sensitive Staphylococcus aureus 10-6 after 18 hrs by two fold serial dilution method). Settings: 10-6, 18 h.
Assay type: functional
In short: as §1

| SMILES | MIC [µg/mL] |
| --- | --- |
| NCC1CN(c2nc3c(cc2F)c(=O)c(C(=O)O)cn3-c2ccc(F)cc2F)C/C1=N\OC(F)F (racemic) | 0.015 (≈ 0.0302 µM) |

The compounds below were run on Staphylococcus epidermidis (assay: Antibacterial activity against methicillin-sensitive Staphylococcus epidermidis 10-2 after 18 hrs by two fold serial dilution method). Settings: 10-2, 18 h.
Assay type: functional
In short: as §1

| SMILES | MIC [µg/mL] |
| --- | --- |
| NCC1CN(c2nc3c(cc2F)c(=O)c(C(=O)O)cn3-c2ccc(F)cc2F)C/C1=N\OC(F)F (racemic) | 64 (≈ 129 µM) |

The compounds below were run on Enterococcus faecium (assay: Antibacterial activity against Enterococcus faecium 09-4 after 18 hrs by two fold serial dilution method). Settings: 09-4, 18 h.
Assay type: functional
In short: as §1

| SMILES | MIC [µg/mL] |
| --- | --- |
| NCC1CN(c2nc3c(cc2F)c(=O)c(C(=O)O)cn3-c2ccc(F)cc2F)C/C1=N\OC(F)F (racemic) | 0.125 (≈ 0.251 µM) |

Each compound was assayed on Enterococcus faecium (assay: Antibacterial activity against Enterococcus faecium 09-1 after 18 hrs by two fold serial dilution method). Settings: 09-1, 18 h.
Assay type: functional
In short: as §1

| SMILES | MIC [µg/mL] |
| --- | --- |
| NCC1CN(c2nc3c(cc2F)c(=O)c(C(=O)O)cn3-c2ccc(F)cc2F)C/C1=N\OC(F)F (racemic) | 32 (≈ 64.3 µM) |

Each compound was assayed on Pseudomonas aeruginosa (assay: Antibacterial activity against Pseudomonas aeruginosa 10-2 after 18 hrs by two fold serial dilution method). Settings: 10-2, 18 h.
Assay type: functional
In short: as §1

| SMILES | MIC [µg/mL] |
| --- | --- |
| NCC1CN(c2nc3c(cc2F)c(=O)c(C(=O)O)cn3-c2ccc(F)cc2F)C/C1=N\OC(F)F (racemic) | 128 (≈ 257 µM) |

These compounds were tested on Staphylococcus epidermidis (assay: Antibacterial activity against methicillin-resistant Staphylococcus epidermidis 10-1 after 18 hrs by two fold serial dilution method). Settings: 10-1, 18 h.
Assay type: functional
In short: as §2

| SMILES | MIC [µg/mL] |
| --- | --- |
| NCC1CN(c2nc3c(cc2F)c(=O)c(C(=O)O)cn3-c2ccc(F)cc2F)C/C1=N\OC(F)F (racemic) | 2 (≈ 4.02 µM) |

What follows are compounds tested on Enterococcus faecium (assay: Antibacterial activity against Enterococcus faecium 09-5 after 18 hrs by two fold serial dilution method). Settings: 09-5, 18 h.
Assay type: functional
In short: as §1

| SMILES | MIC [µg/mL] |
| --- | --- |
| NCC1CN(c2nc3c(cc2F)c(=O)c(C(=O)O)cn3-c2ccc(F)cc2F)C/C1=N\OC(F)F (racemic) | 32 (≈ 64.3 µM) |

Each compound was assayed on Enterococcus faecium (assay: Antibacterial activity against Enterococcus faecium 09-2 after 18 hrs by two fold serial dilution method). Settings: 09-2, 18 h.
Assay type: functional
In short: as §1

| SMILES | MIC [µg/mL] |
| --- | --- |
| NCC1CN(c2nc3c(cc2F)c(=O)c(C(=O)O)cn3-c2ccc(F)cc2F)C/C1=N\OC(F)F (racemic) | 32 (≈ 64.3 µM) |

The compounds below were run on Pseudomonas aeruginosa (assay: Antibacterial activity against Pseudomonas aeruginosa 10-1 after 18 hrs by two fold serial dilution method). Settings: 10-1, 18 h.
Assay type: functional
In short: as §1

| SMILES | MIC [µg/mL] |
| --- | --- |
| NCC1CN(c2nc3c(cc2F)c(=O)c(C(=O)O)cn3-c2ccc(F)cc2F)C/C1=N\OC(F)F (racemic) | 1 (≈ 2.01 µM) |

What follows are compounds tested on Staphylococcus aureus (assay: Antibacterial activity against Staphylococcus aureus ATCC 25923 after 18 hrs by two fold serial dilution method). Settings: ATCC 25923, 18 h.
Assay type: functional
In short: as §1

| SMILES | MIC [µg/mL] |
| --- | --- |
| NCC1CN(c2nc3c(cc2F)c(=O)c(C(=O)O)cn3-c2ccc(F)cc2F)C/C1=N\OC(F)F (racemic) | 0.008 (≈ 0.0161 µM) |

Each compound was assayed on Streptococcus pneumoniae (assay: Antibacterial activity against Streptococcus pneumoniae 10-1 after 18 hrs by two fold serial dilution method). Settings: 10-1, 18 h.
Assay type: functional
In short: as §1

| SMILES | MIC [µg/mL] |
| --- | --- |
| NCC1CN(c2nc3c(cc2F)c(=O)c(C(=O)O)cn3-c2ccc(F)cc2F)C/C1=N\OC(F)F (racemic) | 0.06 (≈ 0.121 µM) |

Each compound was assayed on Staphylococcus aureus (assay: Antibacterial activity against methicillin-resistant Staphylococcus aureus 10-4 after 18 hrs by two fold serial dilution method). Settings: 10-4, 18 h.
Assay type: functional
In short: as §2

| SMILES | MIC [µg/mL] |
| --- | --- |
| NCC1CN(c2nc3c(cc2F)c(=O)c(C(=O)O)cn3-c2ccc(F)cc2F)C/C1=N\OC(F)F (racemic) | 16 (≈ 32.2 µM) |

Each compound was assayed on Staphylococcus aureus (assay: Antibacterial activity against methicillin-sensitive Staphylococcus aureus 10-5 after 18 hrs by two fold serial dilution method). Settings: 10-5, 18 h.
Assay type: functional
In short: as §1

| SMILES | MIC [µg/mL] |
| --- | --- |
| NCC1CN(c2nc3c(cc2F)c(=O)c(C(=O)O)cn3-c2ccc(F)cc2F)C/C1=N\OC(F)F (racemic) | 0.015 (≈ 0.0302 µM) |
